Measurements: ChEMBL document CHEMBL1129463, “Discovery of 1,5-benzodiazepines with peripheral cholecystokinin (CCK-A) receptor agonist activity (II): Optimization of the C3 amino substituent” (J Med Chem, 1996)
The source made the active and inactive calls. The rule behind the calls is not given here.

Assays:
[1] = species on record: Cavia porcellus; assay: In vitro functional activity on the isolated guinea pig gallbladder; set-up: concentration or dose not given beside the values
[2] = species on record: Cavia porcellus; assay: In vitro Functional activity on the isolated guinea pig gallbladder following incubation at 30 uM percent contraction normalized to that for CCK-8; inactive
How it was run: (§1)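 Contraction is expressed as percent of the CCK-8 (1 μM) response. Non-contracting compounds were tested for antagonism against a CCK-8 curve (10⁻¹¹ to 10⁻⁶ M).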

[3] = species on record: Cavia porcellus; assay: In vitro Functional activity on the isolated guinea pig gallbladder following incubation at 1 micro M percent contraction normalized to that for CCK-8; how it was run: as §1
[4] = species on record: Cavia porcellus; assay: Maximum contractile response at 30 uM, normalized to CCK-8 (1 uM); format: functional
[5] = species on record: Cavia porcellus; assay: In-vitro potency on the isolated guinea pig gallbladder; format: functional
[6] = tested on: Mus musculus; assay: Compound was tested in vivo for its activity in mouse gallbladder emptying assay at dose of 0.1 umol/kg ip; format: functional
[7] = tested on: Mus musculus; assay: Compound was tested in vivo Percent Maximal response activity in mouse gallbladder emptying assay at dose of 1 nmol/kg ip
[8] = tested on: Rattus norvegicus; assay: Compound was tested in vivo for its anorectic potency in rats at dose of 0.5 umol/kg ip
[9] = tested on: Rattus norvegicus; assay: Compound was tested in vivo for its Percent Maximal anorectic potency in rats at dose of 0.5 umol/kg ip
[10] = tested on: Rattus norvegicus; assay: Compound was tested in vivo for its Percent Maximal anorectic potency in rats at dose of 10 umol/kg po; ia = Inactive
[11] = tested on: Rattus norvegicus; assay: Compound was tested in vivo for its Percent Maximal anorectic potency in rats at dose of 0.1 umol/kg ip; format: functional
[12] = tested on: Mus musculus; assay: Compound was tested in vivo for its activity in mouse gallbladder emptying assay at dose of 1 umol/kg po; ia = Inactive; format: functional, organism-based
[13] = tested on: Mus musculus; assay: Compound was tested in vivo for Percent Maximal response in mouse gallbladder emptying assay at dose of 1 umol/kg po; ia = Inactive; format: functional, organism-based
[14] = species on record: Cavia porcellus; assay: In vitro potency on the isolated guinea pig gallbladder; format: functional
[15] = tested on: Mus musculus; assay: Compound was tested in vivo for Percent Maximal response in mouse gallbladder emptying assay at dose of 1 umol/kg po; format: functional
[16] = tested on: Rattus norvegicus; assay: Compound was tested in vivo for its anorectic potency in rats at dose of 0.1 umol/kg ip; format: functional
[17] = tested on: Rattus norvegicus; assay: Compound was tested in vivo for its Percent Maximal anorectic potency in rats at dose of 0.5 umol/kg ip; format: functional
[18] = biological target: T1, Gastrin/cholecystokinin type B receptor (Homo sapiens, UniProt P32239); assay: Compound was tested in vitro for its ability to displace [125I]Bolton-Hunter CCK-8 from membrane preparation isolated from CHO-KI cells stably transfected with cDNA of human Cholecystokinin type B receptor; format: cell membranes
T1 sequence (P32239 whole entry): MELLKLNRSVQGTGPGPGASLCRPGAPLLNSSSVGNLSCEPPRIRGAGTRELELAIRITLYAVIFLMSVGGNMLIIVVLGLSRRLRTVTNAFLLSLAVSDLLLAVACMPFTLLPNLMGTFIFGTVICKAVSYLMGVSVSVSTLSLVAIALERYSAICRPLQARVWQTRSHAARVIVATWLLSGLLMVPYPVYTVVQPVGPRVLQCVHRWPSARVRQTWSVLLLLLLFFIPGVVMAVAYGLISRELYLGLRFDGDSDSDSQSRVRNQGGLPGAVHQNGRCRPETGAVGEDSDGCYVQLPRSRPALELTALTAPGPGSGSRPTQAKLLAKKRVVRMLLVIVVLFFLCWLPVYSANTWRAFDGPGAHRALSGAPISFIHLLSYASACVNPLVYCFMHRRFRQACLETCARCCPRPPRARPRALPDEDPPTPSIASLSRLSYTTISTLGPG

[19] = biological target: Cholecystokinin receptor (Homo sapiens) (UniProt P32239+P32238); assay: Selectivity ratio of inhibition of CCK-A vs CCK-B; format: protein assay
How it was run: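 Displacement of [125I]Bolton-Hunter CCK-8 from membranes of CHO-K1 cells stably transfected with human CCK-A or CCK-B receptor cDNA. pIC50 values were measured for each receptor. The ratio is IC50 CCK-A / IC50 CCK-B.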

[20] = tested on: Rattus norvegicus; assay: Compound was tested in vivo for its Percent Maximal anorectic potency in rats at dose of 10 umol/kg po; ia = Inactive; format: functional, organism-based
[21] = tested on: Mus musculus; assay: Compound was tested in vivo for its activity in mouse gallbladder emptying assay at dose of 1 umol/kg po; format: functional
[22] = biological target: T2, Cholecystokinin receptor type A (Homo sapiens, UniProt P32238); assay: Compound was tested in vitro for its ability to displace [125I]Bolton-Hunter CCK-8 from membrane preparation isolated from CHO-KI cells stably transfected with cDNA of human Cholecystokinin type A receptor; format: cell membranes
T2 sequence (P32238 whole entry): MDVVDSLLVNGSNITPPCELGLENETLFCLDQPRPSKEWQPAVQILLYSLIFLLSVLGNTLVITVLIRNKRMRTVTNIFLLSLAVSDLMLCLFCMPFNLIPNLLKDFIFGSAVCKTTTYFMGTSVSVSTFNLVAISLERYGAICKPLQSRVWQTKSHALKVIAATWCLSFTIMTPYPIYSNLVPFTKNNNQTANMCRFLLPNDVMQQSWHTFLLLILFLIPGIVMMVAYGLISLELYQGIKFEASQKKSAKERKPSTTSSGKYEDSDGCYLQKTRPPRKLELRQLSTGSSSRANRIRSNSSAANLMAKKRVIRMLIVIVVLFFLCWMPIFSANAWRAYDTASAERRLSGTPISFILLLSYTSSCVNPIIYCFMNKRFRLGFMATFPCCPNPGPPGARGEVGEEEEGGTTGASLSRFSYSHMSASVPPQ

## CC(C)N(C(=O)CN1C(=O)C(NC(=O)c2ccncc2)C(=O)N(c2ccccc2)c2ccccc21)c1ccccc1 (stereo unspecified)
[1]
  Activity: 43%

## CC(C)NC(=O)NC1C(=O)N(CC(=O)N(c2ccccc2)C(C)C)c2ccccc2N(c2ccccc2)C1=O (stereo unspecified)
[1]
  Activity: 22%

## CC(C)N(C(=O)CN1C(=O)C(NC(=O)Nc2ccc(C(=O)O)cc2)C(=O)N(c2ccccc2)c2ccccc21)c1ccccc1 (stereo unspecified)
[1]
  Activity: 14%

## CSc1cccc(NC(=O)NC2C(=O)N(CC(=O)N(c3ccccc3)C(C)C)c3ccccc3N(c3ccccc3)C2=O)c1 (stereo unspecified)
[1]
  Activity: 58%

## CC(C)N(C(=O)CN1C(=O)C(NC(=O)Nc2cccc(CC(=O)O)c2)C(=O)N(c2ccccc2)c2ccccc21)c1ccccc1 (stereo unspecified)
[1]
  Activity: 89%

## CC(C)N(C(=O)CN1C(=O)C(NC(=O)Nc2ccccc2O)C(=O)N(c2ccccc2)c2ccccc21)c1ccccc1 (stereo unspecified)
[1]
  Activity: 16%

## CC(C)N(C(=O)CN1C(=O)C(NC(N)=O)C(=O)N(c2ccccc2)c2ccccc21)c1ccccc1 (stereo unspecified)
[2]
  Activity: inactive

## CC(C)N(C(=O)CN1C(=O)C(NC(=O)Nc2cccc(-c3nn[nH]n3)c2)C(=O)N(c2ccccc2)c2ccccc21)c1ccccc1 (stereo unspecified)
[1]
  Activity: 79%
[3]
  Activity: 64%

## CC(C)N(C(=O)CN1C(=O)C(NC(=O)Nc2cccc(C(N)=O)c2)C(=O)N(c2ccccc2)c2ccccc21)c1ccccc1 (stereo unspecified)
[1]
  Activity: 76%

## Cc1ccccc1NC(=O)NC1C(=O)N(CC(=O)N(c2ccccc2)C(C)C)c2ccccc2N(c2ccccc2)C1=O (stereo unspecified)
[1]
  Activity: 34%

## CC(C)N(C(=O)CN1C(=O)C(NC(=O)Nc2cccc(S(C)(=O)=O)c2)C(=O)N(c2ccccc2)c2ccccc21)c1ccccc1 (stereo unspecified)
[1]
  Activity: 53%

## CC(C)N(C(=O)CN1C(=O)C(NC(=O)c2c[nH]c3ccccc23)C(=O)N(c2ccccc2)c2ccccc21)c1ccccc1 (stereo unspecified)
[1]
  Activity: 5%

## CC(C)N(C(=O)CN1C(=O)C(NC(=O)c2cccnc2)C(=O)N(c2ccccc2)c2ccccc21)c1ccccc1 (stereo unspecified)
[1]
  Activity: 43%

## COc1ccc(NC(=O)NC2C(=O)N(CC(=O)N(c3ccccc3)C(C)C)c3ccccc3N(c3ccccc3)C2=O)cc1 (stereo unspecified)
[1]
  Activity: 38%

## CC(C)N(C(=O)CN1C(=O)C(NC(=O)NCc2ccccc2)C(=O)N(c2ccccc2)c2ccccc21)c1ccccc1 (stereo unspecified)
[1]
  Activity: 1%

## CC(C)N(C(=O)CN1C(=O)C(NC(=O)c2cc3ccccc3o2)C(=O)N(c2ccccc2)c2ccccc21)c1ccccc1 (stereo unspecified)
[1]
  Activity: 35%

## CC(C)N(C(=O)CN1C(=O)C(NC(=O)Nc2cccc(OCC(=O)N(C)C)c2)C(=O)N(c2ccccc2)c2ccccc21)c1ccccc1 (stereo unspecified)
[1]
  Activity: 77%

## CC(C)N(C(=O)CN1C(=O)C(NC(=O)Nc2cccc(Cl)c2)C(=O)N(c2ccccc2)c2ccccc21)c1ccccc1 (stereo unspecified)
[1]
  Activity: 7%

## Cc1cccc(NC(=O)NC2C(=O)N(CC(=O)N(c3ccccc3)C(C)C)c3ccccc3N(c3ccccc3)C2=O)c1 (stereo unspecified)
[1]
  Activity: 5%

## CC(C)N(C(=O)CN1C(=O)C(NC(=O)Nc2cccc(N(C)C)c2)C(=O)N(c2ccccc2)c2ccccc21)c1ccccc1 (stereo unspecified)
[1]
  Activity: 58%
[3]
  Activity: 29%

## CSCC[C@H](NC(=O)[C@H](Cc1ccc(OS(=O)(=O)O)cc1)NC(=O)[C@@H](N)CC(=O)O)C(=O)NCC(=O)N[C@@H](Cc1c[nH]c2ccccc12)C(=O)N[C@@H](CCSC)C(=O)N[C@@H](CC(=O)O)C(=O)N[C@@H](Cc1ccccc1)C(N)=O [SINCALIDE]
[4]
  Max: 100%
[5]
  EC50: 0.794 nM
[6]
  ED50: 3e-05 µmol/kg
[7]
  Max: 95%
[8]
  ED50: 0.027 µmol/kg
[9]
  Max: 95%
[10]
  Max: inactive

## CC(C)N(C(=O)CN1C(=O)C(NC(=O)Nc2cccc(OCC(N)=O)c2)C(=O)N(c2ccccc2)c2ccccc21)c1ccccc1 (stereo unspecified)
[1]
  Activity: 95%

## CC(C)N(C(=O)CN1C(=O)C(NC(=O)Nc2cccc(OCC(=O)O)c2)C(=O)N(c2ccccc2)c2ccccc21)c1ccccc1 (stereo unspecified)
[1]
  Activity: 98%
[3]
  Activity: 85%

## CC(C)N(C(=O)CN1C(=O)C(NC(=O)Nc2cccc(CO)c2)C(=O)N(c2ccccc2)c2ccccc21)c1ccccc1 (stereo unspecified)
[1]
  Activity: 90%
[3]
  Activity: 85%

## CC(C)N(C(=O)CN1C(=O)C(NC(=O)Nc2cccc(O)c2)C(=O)N(c2ccccc2)c2ccccc21)c1ccccc1 (stereo unspecified)
[1]
  Activity: 89%
[3]
  Activity: 82%

## CC(C)N(C(=O)CN1C(=O)C(NC(=O)Cc2ccccc2)C(=O)N(c2ccccc2)c2ccccc21)c1ccccc1 (stereo unspecified)
[1]
  Activity: 28%

## COc1cccc(NC(=O)NC2C(=O)N(CC(=O)N(c3ccccc3)C(C)C)c3ccccc3N(c3ccccc3)C2=O)c1 (stereo unspecified)
[1]
  Activity: 78%

## CC(C)N(C(=O)CN1C(=O)C(NC(=O)Nc2cccc(NS(=O)(=O)C(F)(F)F)c2)C(=O)N(c2ccccc2)c2ccccc21)c1ccccc1 (stereo unspecified)
[1]
  Activity: 89%
[3]
  Activity: 87%

## Cc1ccc(NC(=O)NC2C(=O)N(CC(=O)N(c3ccccc3)C(C)C)c3ccccc3N(c3ccccc3)C2=O)cc1 (stereo unspecified)
[1]
  Activity: 20%

## CC(C)N(C(=O)CN1C(=O)C(NC(=O)c2ccccc2C(=O)O)C(=O)N(c2ccccc2)c2ccccc21)c1ccccc1 (stereo unspecified)
[1]
  Activity: 58%

## CC(C)N(C(=O)CN1C(=O)C(NC(=O)c2cccc(C(=O)O)c2)C(=O)N(c2ccccc2)c2ccccc21)c1ccccc1 (stereo unspecified)
[1]
  Activity: 56%

## CC(C)N(C(=O)CN1C(=O)C(NC(=O)Nc2ccccc2)C(=O)N(c2ccccc2)c2ccccc21)c1ccccc1 (stereo unspecified)
[4]
  Max: 86%
[1]
  Activity: 86%
[7]
  Max: 78%
[11]
  Max: 96%
[8]
  ED50: 0.95 µmol/kg
[12]
  ED50: inactive
[13]
  Max: inactive
[10]
  Max: inactive
[14]
  EC50: 1260 nM

## CC(C)N(C(=O)CN1C(=O)C(NC(=O)Nc2cccc(N)c2)C(=O)N(c2ccccc2)c2ccccc21)c1ccccc1 (stereo unspecified)
[1]
  Activity: 76%
[3]
  Activity: 50%

## CC(C)N(C(=O)CN1C(=O)C(NC(=O)N2CCNCC2)C(=O)N(c2ccccc2)c2ccccc21)c1ccccc1 (stereo unspecified)
[2]
  Activity: inactive

## CC(C)N(C(=O)CN1C(=O)C(NC(=O)Nc2cccc(OCCN(C)C)c2)C(=O)N(c2ccccc2)c2ccccc21)c1ccccc1 (stereo unspecified)
[1]
  Activity: 2%

## CC(C)N(C(=O)CN1C(=O)C(NC(=O)c2ccccc2)C(=O)N(c2ccccc2)c2ccccc21)c1ccccc1 (stereo unspecified)
[1]
  Activity: 57%

## CC(C)N(C(=O)CN1C(=O)C(NC(=O)Nc2cccc(OCC(=O)N3CCOCC3)c2)C(=O)N(c2ccccc2)c2ccccc21)c1ccccc1 (stereo unspecified)
[1]
  Activity: 78%

## CC(C)N(C(=O)CN1C(=O)C(NC(=O)c2cc3ccccc3[nH]2)C(=O)N(c2ccccc2)c2ccccc21)c1ccccc1 (stereo unspecified)
[4]
  Max: 49%
[15]
  Max: 85%
[16]
  ED50: 0.095 µmol/kg
[5]
  EC50: 501 nM
[1]
  Activity: 49%
[6]
  ED50: 0.005 µmol/kg
[7]
  Max: 73%
[17]
  Max: 56%
[18]
  IC50: 316 nM
[19]
  Selectivity ratio: 20
[20]
  Max: inactive
[21]
  ED50: 0.3 µmol/kg
[22]
  IC50: 15.8 nM
